ChEMBL document CHEMBL1129609, “Synthesis and antiviral activity evaluation of some new aminoadamantane derivatives. 2” (1996)
Values after ≈ are worked out from the molar mass of the structure shown.

Assays:
[1] = system: Human immunodeficiency virus 1; test: Antiviral activity against HIV-1 virus infected CEM cell lines.; type: functional, CCRF-CEM
[2] = Antiviral activity against influenza A,H3N2 virus infected MDCK cell lines.; type: functional
HEF = test: Effects on cell morphology of HEF cell lines.; type: functional; conditions: Homo sapiens
Procedure, shortened: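 Human embryonic skin-muscle fibroblasts were examined under the microscope for changes in normal cell morphology. The value is the minimum concentration causing a microscopically detectable alteration, averaged from at least two separate experiments.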

Human betaherpesvirus 5 = test: Antiviral activity against HCMV virus infected HEL cell lines.; type: functional
Procedure, shortened: (§1)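 Vero (African green monkey kidney), HeLa (human epithelial) or HEL (human embryonic lung) cell monolayers infected with the virus. Readout is the minimum inhibitory concentration that reduces virus-induced cytopathicity by 50%. Values are averages of at least two separate experiments.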

Sindbis virus = test: Antiviral activity against sindbis virus infected Vero cell lines.; type: functional; procedure, shortened: as §1
Coxsackievirus B4 [3] = test: Antiviral activity against Coxsackie B4 virus infected vero cell lines.; type: functional; conditions: Enterovirus B; procedure, shortened: as §1
Human alphaherpesvirus 3 [4] = test: Antiviral activity against TK+VZV virus infected HEL cell lines.; type: functional; procedure, shortened: as §1
MDCK [5] = test: Antiviral activity tested against influenza A,H1N1 virus infected MDCK cell lines.; type: functional; conditions: Canis lupus familiaris
Enterovirus C = test: Antiviral activity against polio 1 virus infected HeLa cell lines.; type: functional; procedure, shortened: as §1
Human respirovirus 3 = test: Antiviral activity against parainfluenza 3 virus infected Vero cell lines.; type: functional; procedure, shortened: as §1
Influenza B virus = test: Antiviral activity against influenza B virus infected MDCK cell lines.; type: functional
[6] = system: Vesicular stomatitis virus; test: Antiviral activity against vesicular stomatitis virus infected HeLa cell lines.; type: functional; procedure, shortened: as §1
Human alphaherpesvirus 1 [7] = test: Antiviral activity against HSV-1 virus infected HEF cell lines.; type: functional
Procedure, shortened: (§2)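 Human embryonic fibroblasts, from embryonic lung or embryonic skin-muscle, infected with the virus. Endpoint is the minimum inhibitory concentration that reduces virus-induced cytopathicity by 50%. Values are averages of at least two separate experiments.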

Human alphaherpesvirus 3 [8] = test: Antiviral activity against TK-VZV virus infected HEL cell lines.; type: functional; procedure, shortened: as §1
[9] = Antiviral activity against influenza A,H2N2 virus infected MDCK cell lines.; type: functional
Human alphaherpesvirus 2 = test: Antiviral activity against HSV-2 virus infected HEF cell lines.; type: functional; procedure, shortened: as §2
HEL = test: Inhibition of HEL cell proliferation.; type: functional; conditions: Homo sapiens
Procedure, shortened: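 Human embryonic lung fibroblasts were used for the proliferation assay. The value is the concentration that reduces cell proliferation by 50%, averaged from at least two separate experiments.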

[10] = system: Mammalian orthoreovirus 1; test: Antiviral activity against Reo 1 virus infected vero cell lines.; type: functional; procedure, shortened: as §1
HeLa = test: Effects on cell morphology of HeLa cell lines.; type: functional; conditions: Homo sapiens
Procedure, shortened: (§3)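 HeLa (human epithelial) or Vero (African green monkey kidney) cells were examined under the microscope for changes in normal morphology. The value is the minimum concentration causing a detectable alteration, averaged from at least two separate experiments.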

[11] = system: Human immunodeficiency virus 2; test: Antiviral activity against HIV-2 virus infected CEM cell lines.; type: functional, CCRF-CEM
Vaccinia virus = test: Antiviral activity against vaccinia virus infected HEF cell lines.; type: functional; conditions: Orthopoxvirus vaccinia; procedure, shortened: as §2
Vero = test: Effects on cell morphology of Vero cell lines.; type: functional; conditions: Chlorocebus sabaeus; procedure, shortened: as §3
Coxsackievirus B4 [12] = test: Antiviral activity against Coxsackie B4 virus infected HeLa cell lines.; type: functional; conditions: Enterovirus B; procedure, shortened: as §1
Human alphaherpesvirus 1 [13] = test: Antiviral activity against TK-HSV-1 virus infected HEF cell lines.; type: functional; procedure, shortened: as §2
Semliki Forest virus = test: Antiviral activity against Semliki forest virus infected Vero cell lines.; type: functional; procedure, shortened: as §1
CCRF-CEM = test: Cytotoxicity against CEM cell lines.; type: functional; conditions: Homo sapiens
[14] = system: Vesicular stomatitis virus; test: Antiviral activity against vesicular stomatitis virus infected HEF cell lines.; type: functional; procedure, shortened: as §2
MDCK [15] = test: Antiviral activity of compound was tested against morphology virus infec+ted MDCK cell lines.; type: functional; conditions: Canis lupus familiaris

For `C1COCC2(N1)C1CC3CC(C1)CC2C3` (stereo not given), the MIC50 [1] was 158 µg/mL (≈ 762 µM), the MIC50 [2] was 13 µg/mL (≈ 62.7 µM) and the MIC50 (HEF) was > 200 µg/mL. For the same molecule, the MIC50 (Human betaherpesvirus 5) was > 50 µg/mL, the MIC50 (Sindbis virus) was > 400 µg/mL and the MIC50 (Coxsackievirus B4 [3]) was > 400 µg/mL. For the same molecule, the MIC50 (Human alphaherpesvirus 3 [4]) was > 50 µg/mL, the MIC50 (MDCK [5]) was 29 µg/mL (≈ 140 µM) and the MIC50 (Enterovirus C) was > 400 µg/mL. The MIC50 (Human respirovirus 3) was > 400 µg/mL, the MIC50 (Influenza B virus) was 20 µg/mL (≈ 96.5 µM) and the MIC50 [6] was > 400 µg/mL. For the same molecule, the MIC50 (Human alphaherpesvirus 1 [7]) was > 200 µg/mL, the MIC50 (Human alphaherpesvirus 3 [8]) was > 50 µg/mL and the MIC50 [9] was 1.7 µg/mL (≈ 8.2 µM). For the same molecule, the MIC50 (Human alphaherpesvirus 2) was > 200 µg/mL, the MIC50 (HEL) was > 50 µg/mL and the MIC50 [10] was > 400 µg/mL. The MIC50 (HeLa) was > 400 µg/mL, the MIC50 [11] was > 200 µg/mL and the MIC50 (Vaccinia virus) was > 200 µg/mL. The MIC50 (Vero) was > 400 µg/mL, the MIC50 (Coxsackievirus B4 [12]) was > 400 µg/mL and the MIC50 (Human alphaherpesvirus 1 [13]) was > 200 µg/mL. For the same molecule, the MIC50 (Semliki Forest virus) was > 400 µg/mL, the MIC50 (CCRF-CEM) was > 200 µg/mL and the MIC50 [14] was > 200 µg/mL. For the same molecule, the MIC50 (MDCK [15]) was > 250 µg/mL.

In the case of `CCCCN1CCCC1C12CC3CC(CC(C3)C1)C2` (stereo not given), the MIC50 [1] is reported as > 40 µg/mL, the MIC50 [2] is reported as > 100 µg/mL and the MIC50 (HEF) is reported as 100 µg/mL (≈ 382 µM). For the same molecule, the MIC50 (Human betaherpesvirus 5) was > 50 µg/mL, the MIC50 (Sindbis virus) was > 100 µg/mL and the MIC50 (Coxsackievirus B4 [3]) was > 100 µg/mL. The MIC50 (Human alphaherpesvirus 3 [4]) was > 50 µg/mL, the MIC50 (MDCK [5]) was 4 µg/mL (≈ 15.3 µM) and the MIC50 (Enterovirus C) was > 100 µg/mL. For the same molecule, the MIC50 (Human respirovirus 3) was > 100 µg/mL, the MIC50 (Influenza B virus) was > 80 µg/mL and the MIC50 [6] was > 100 µg/mL. For the same molecule, the MIC50 (Human alphaherpesvirus 1 [7]) was > 40 µg/mL, the MIC50 (Human alphaherpesvirus 3 [8]) was > 20 µg/mL and the MIC50 [9] was 44.5 µg/mL (≈ 170 µM). For the same molecule, the MIC50 (Human alphaherpesvirus 2) was > 40 µg/mL, the MIC50 (HEL) was > 50 µg/mL and the MIC50 [10] was > 100 µg/mL. The MIC50 (HeLa) was 200 µg/mL (≈ 765 µM), the MIC50 [11] was > 40 µg/mL and the MIC50 (Vaccinia virus) was > 40 µg/mL. The MIC50 (Vero) was > 200 µg/mL, the MIC50 (Coxsackievirus B4 [12]) was > 100 µg/mL and the MIC50 (Human alphaherpesvirus 1 [13]) was > 40 µg/mL. The MIC50 (Semliki Forest virus) was > 100 µg/mL, the MIC50 (CCRF-CEM) was 74 µg/mL (≈ 283 µM) and the MIC50 [14] was > 40 µg/mL. For the same molecule, the MIC50 (MDCK [15]) was 250 µg/mL (≈ 956 µM).

For `NC1(C23CC4CC(CC(C4)C2)C3)CCCC1`, the MIC50 [1] was > 8 µg/mL, the MIC50 [2] was 6 µg/mL (≈ 27.4 µM) and the MIC50 (HEF) was 40 µg/mL (≈ 182 µM). For the same molecule, the MIC50 (Human betaherpesvirus 5) was > 20 µg/mL, the MIC50 (Sindbis virus) was > 10 µg/mL and the MIC50 (Coxsackievirus B4 [3]) was > 10 µg/mL. For the same molecule, the MIC50 (Human alphaherpesvirus 3 [4]) was > 20 µg/mL, the MIC50 (MDCK [5]) was > 64 µg/mL and the MIC50 (Enterovirus C) was > 40 µg/mL. The MIC50 (Human respirovirus 3) was > 10 µg/mL, the MIC50 (Influenza B virus) was 20 µg/mL (≈ 91.2 µM) and the MIC50 [6] was > 40 µg/mL. For the same molecule, the MIC50 (Human alphaherpesvirus 1 [7]) was > 10 µg/mL, the MIC50 (Human alphaherpesvirus 3 [8]) was > 20 µg/mL and the MIC50 [9] was 2.5 µg/mL (≈ 11.4 µM). For the same molecule, the MIC50 (Human alphaherpesvirus 2) was > 10 µg/mL, the MIC50 (HEL) was > 50 µg/mL and the MIC50 [10] was > 10 µg/mL. The MIC50 (HeLa) was 100 µg/mL (≈ 456 µM), the MIC50 [11] was > 8 µg/mL and the MIC50 (Vaccinia virus) was > 10 µg/mL. The MIC50 (Vero) was > 400 µg/mL, the MIC50 (Coxsackievirus B4 [12]) was > 40 µg/mL and the MIC50 (Human alphaherpesvirus 1 [13]) was > 10 µg/mL. For the same molecule, the MIC50 (Semliki Forest virus) was > 10 µg/mL, the MIC50 (CCRF-CEM) was 18 µg/mL (≈ 82.1 µM) and the MIC50 [14] was > 10 µg/mL. The MIC50 (MDCK [15]) was > 250 µg/mL.

In the case of `NC12CC3CC(CC(C3)C1)C2` [AMANTADINE], the MIC50 (MDCK [5]) is reported as 48 µg/mL (≈ 317 µM), the MIC50 [9] is reported as 0.8 µg/mL (≈ 5.29 µM) and the MIC50 (MDCK [15]) is reported as > 250 µg/mL.

In the case of `Nc1nc2c(ncn2COC(CO)CO)c(=O)[nH]1` [GANCICLOVIR], the MIC50 (HEF) is reported as > 100 µg/mL, the MIC50 (Human betaherpesvirus 5) is reported as 0.7 µg/mL (≈ 2.74 µM) and the MIC50 (Human alphaherpesvirus 1 [7]) is reported as > 200 µg/mL. For the same molecule, the MIC50 (Human alphaherpesvirus 2) was 0.002 µg/mL (≈ 0.00784 µM), the MIC50 (Vaccinia virus) was > 100 µg/mL and the MIC50 (Human alphaherpesvirus 1 [13]) was 0.02 µg/mL (≈ 0.0784 µM). For the same molecule, the MIC50 [14] was > 100 µg/mL.

With `NC(=O)c1ncn([C@@H]2O[C@H](CO)[C@@H](O)[C@H]2O)n1` [RIBAVIRIN] the MIC50 [2] was 5.6 µg/mL (≈ 22.9 µM), the MIC50 (HEF) was 400 µg/mL (≈ 1640 µM) and the MIC50 (Sindbis virus) was > 400 µg/mL. The MIC50 (Coxsackievirus B4 [3]) was > 400 µg/mL, the MIC50 (MDCK [5]) was 19 µg/mL (≈ 77.8 µM) and the MIC50 (Enterovirus C) was 20 µg/mL (≈ 81.9 µM). The MIC50 (Human respirovirus 3) was 150 µg/mL (≈ 614 µM), the MIC50 (Influenza B virus) was 2.4 µg/mL (≈ 9.83 µM) and the MIC50 [6] was 20 µg/mL (≈ 81.9 µM). For the same molecule, the MIC50 (Human alphaherpesvirus 1 [7]) was > 200 µg/mL, the MIC50 [9] was 48.7 µg/mL (≈ 199 µM) and the MIC50 (Human alphaherpesvirus 2) was > 200 µg/mL. For the same molecule, the MIC50 [10] was 70 µg/mL (≈ 287 µM), the MIC50 (HeLa) was > 400 µg/mL and the MIC50 (Vaccinia virus) was 20 µg/mL (≈ 81.9 µM). The MIC50 (Vero) was > 400 µg/mL, the MIC50 (Coxsackievirus B4 [12]) was 10 µg/mL (≈ 40.9 µM) and the MIC50 (Human alphaherpesvirus 1 [13]) was > 200 µg/mL. For the same molecule, the MIC50 (Semliki Forest virus) was > 400 µg/mL, the MIC50 [14] was 20 µg/mL (≈ 81.9 µM) and the MIC50 (MDCK [15]) was > 250 µg/mL.

For `CC(N)C12CC3CC(CC(C3)C1)C2` (stereo not given) [RIMANTADINE], the MIC50 [2] was > 12 µg/mL, the MIC50 (MDCK [5]) was 28 µg/mL (≈ 156 µM) and the MIC50 (Influenza B virus) was > 20 µg/mL. For the same molecule, the MIC50 [9] was < 0.14 µg/mL and the MIC50 (MDCK [15]) was 250 µg/mL (≈ 1390 µM).
